Measurements from different studies.
In brackets after ≈: the same amount, converted by molar mass.

| Structure (SMILES) | target or system | test | test system | conditions | measurement | result |
| --- | --- | --- | --- | --- | --- | --- |
| COc1ccc(/C=C\c2cc(F)c(OC)c(OC)c2)cc1O | BXPC-3 | cell growth or viability, SRB | – | 48 h | GI50 | 0.745 µg/mL (≈ 2.45 µM) |
| Cc1ccc(-c2nc3ccc(C)cn3c2CC(=O)N(C)C)cc1 | Mycobacterium kansasii | microbial growth | – | 6 days | MIC | > 50 µM |
| C=C1CC[C@H](O)C/C1=C/C=C1\CCC[C@]2(C)[C@@H]([C@H](C)CCCC(C)C)CC[C@@H]12 | Hepatitis C virus | viral replication, inhibitor, luciferase | GETYPE2A | 72 h, replicon | EC50 | 12.3 µM |
| COc1cccc2c1C(=O)c1c(O)c3c(c(O)c1C2=O)C[C@@](O)(C(=O)CO)C[C@@H]3O[C@H]1C[C@H](N)[C@H](O)[C@H](C)O1 | SK-MEL | cell growth or viability | – | 48 h | IC50 | 1.1 µg/mL |
| N#CC(C#N)=NNc1cccc(Cl)c1 | human Hepatocyte | cell growth or viability | – | – | IC50 | 4.81 µM |
| Cl.O[C@]12C=C(c3nccc4c3[nH]c3ccccc34)[C@@H]3CCN(CCCC/C=C\CC1)C[C@@]31C[C@@H]3/C=C\CCCCN3[C@H]12 | SK-MEL | cell growth or viability, neutral red | – | 48 h | IC50 | 0.57 µg/mL |
| COC(=O)c1cc(-c2cccc(NC(=S)NC3CCCCC3)c2)on1 | Acinetobacter baumannii | microbial growth, broth dilution | BAA1605 | – | MIC | > 64 µg/mL |
| C1COCCN1.COc1ccc(/C=C\c2cc(I)c(OC)c(I)c2)cc1OP(=O)(O)O | BXPC-3 | cell growth or viability, SRB | – | 48 h | GI50 | 0.35 µg/mL |
| COc1c(C)c2c(c(O)c1C/C=C(\C)CCC(=O)O)C(=O)OC2 | Enterovirus B | viral replication, inhibitor | Vero, B4 | – | EC50 | > 100 µM |
| Cl.Oc1cccc2c1[nH]c1c(C3=CC4(O)CC/C=C\CCCCN5CCC3C3(CC6/C=C\CCCCN6C43)C5)nccc12 (single isomer, unassigned; (+)) | SK-MEL | cell growth or viability, neutral red | – | 48 h | IC50 | 0.78 µg/mL |
| CN[C@@H]1[C@H](O)[C@H](NC)[C@H]2O[C@@]3(O)C(=O)C[C@@H](C)O[C@H]3O[C@@H]2[C@H]1O | Proteus mirabilis | microbial growth, broth dilution | ATCC25933 | – | MIC | > 200 µg/mL |
| CC1CC(C)(C)CC2(C1)SC(C)C(=O)N2NC(=O)c1[nH]c2ccc(Cl)cc2c1-c1ccccc1 (stereo not shown) | Enterovirus B | viral replication, inhibitor | Vero, B4 | – | EC50 | > 100 µM |
| COC(=O)c1cc(-c2cccc(NC(=O)Nc3ccc(C(F)(F)F)cc3)c2)on1 | Acinetobacter baumannii | microbial growth, broth dilution | BAA1605 | – | MIC | > 64 µg/mL |
| COc1ccc2[nH]cc(CCNc3nccc(Nc4cccc5c4ccn5C)n3)c2c1 | BXPC-3 | cell growth or viability, fluorescence | – | 72 h | IC50 | 0.008 µM |
| COC(=O)c1cc(-c2cccc(NC(=S)Nc3ccccc3Cl)c2)on1 | Acinetobacter baumannii | microbial growth, broth dilution | BAA1605 | – | MIC | > 64 µg/mL |
| CO[C@H]1/C=C/O[C@@]2(C)Oc3c(C)c(O)c4c(O)c(c(/C=N/N5CCN(C)CC5)c(O)c4c3C2=O)NC(=O)/C(C)=C\C=C\[C@H](C)[C@H](O)[C@@H](C)[C@@H](O)[C@@H](C)[C@H](OC(C)=O)[C@@H]1C | Mycobacterium kansasii | microbial growth | – | 6 days | MIC | < 0.78 µM |
